Reference: paper PMC10908290 (Drug Design, Development and Therapy, 2024)
≈ marks a conversion by molar mass, not a printed value.

What was measured:
E. coli (MTCC 739) = experiment: Antibacterial disc diffusion, E. coli; type: cell-based; details: Escherichia coli, MTCC739, 24 h, read-out: Diameter of Growth Inhibition Zone
How it was run: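 Test compound dissolved in DMSO at 100 μg/mL and loaded onto 8 mm sterile filter-paper discs. E. coli MTCC 739 prepared from pure colonies in sterile saline, adjusted to 0.5 McFarland, and swabbed onto Mueller-Hinton agar. Plates incubated 24 h at 37°C, then zone of inhibition measured. Ampicillin as reference. Mean ± SD of three independent experiments.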

MCF-7 = experiment: Cytotoxic activity, MCF-7; type: cell-based; details: for CC50: MCF7, read-out: LC50; for SI (Selectivity Index): IC50 value normal cell / IC50 value cancer cell (Vero / MCF-7)
[1] = Cytotoxic activity, normal Vero cell line; type: cell-based; details: African green monkey, Vero cells (normal cell line)
S. aureus = experiment: Minimum inhibitory concentration, S. aureus; type: cell-based; details: Staphylococcus aureus, read-out: Minimal Inhibitory Concentration (MIC)
E. coli = experiment: Minimum inhibitory concentration, E. coli; type: cell-based; details: Escherichia coli, read-out: Minimal Inhibitory Concentration (MIC)
mushroom tyrosinase = experiment: Mushroom tyrosinase inhibitory activity, spectrophotometric, L-DOPA substrate; type: biochemical
[2] = DPPH free radical scavenging; details: Table 6, unit not given
How it was run: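 Test compound solutions (25 or 100 µg/mL in methanol) added to 0.004% (w/v) methanolic DPPH. After 30 min incubation, absorbance read at 517 nm. Percent inhibition calculated against DPPH solution lacking test material. Run in triplicate.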

Row | Compound | zone of inhibition at 100 µg/mL (E. coli (MTCC 739)) [mm] | CC50 (MCF-7; Homo sapiens) [µg/mL] | SI (Selectivity Index) (MCF-7) | CC50 [1] [µg/mL] | IC (TGI) (MCF-7; Homo sapiens, MCF7, read-out: TGI) [µM] | Cytotoxic activity (MCF-7; Table 6, unit not given, equals MCF-7 LC50) | MIC (S. aureus) [µg/mL] | MIC (E. coli) [µg/mL] | percentage of tyrosinase inhibition (mushroom tyrosinase; 25 µg/mL) [%] | percentage of tyrosinase inhibition (mushroom tyrosinase; 50 µg/mL) [%] | percentage of tyrosinase inhibition (mushroom tyrosinase; 100 µg/mL) [%] | Tyrosinase inhibition IC50 (mushroom tyrosinase; mean ± SE of three experiments) [µg/mL] | Antioxidant activity (100 µg/mL) [2]
1 | CC1(C)S[C@@H]2[C@H](NC(=O)[C@H](N)c3ccccc3)C(=O)N2[C@H]1C(=O)O [Ampicillin] | 17 | – | – | – | – | – | – | – | – | – | – | – | –
2 | COc1cccc2c1C(=O)c1c(O)c3c(c(O)c1C2=O)C[C@@](O)(C(=O)CO)C[C@@H]3O[C@H]1C[C@H](N)[C@H](O)[C@H](C)O1 [Doxorubicin, reference compound] | – | 0.74 ± 0.01 (≈ 1.36 µM) | 26.82 | 19.85 ± 0.02 (≈ 36.5 µM) | – | – | – | – | – | – | – | – | –
3 | Cc1ccccc1NC(=O)C1C(=O)C(c2ccccc2)c2ccc3c(c21)C(=O)c1ccccc1C3=O (stereo not shown) [Compound 1, 2,6,11-Trioxo-3-Phenyl-N-(o-Tolyl)-2,3,6,11-Tetrahydro-1H-Cyclopenta[a]anthracene-1-Carboxamide] | – | 87 ± 0.16 (≈ 185 µM) | 1.06 | 93.01 ± 0.05 (≈ 197 µM) | 60.1 ± 0.09 | 87.0± 0.16 | 64 (≈ 136 µM) | > 100 | 13.72 ± 0.02 | 49.30 ± 1.06 | 51.23 ± 0.23 | 77.62 ± 1.20 | 58.11
4 | O=c1cc(CO)occ1O [Kojic acid, reference compound] | – | – | – | – | – | – | – | – | 56.23 ± 1.12 | 67.21 ± 1.12 | 84.65 ± 1.62 | – | –
